Publication PMC8044591 (International Journal for Parasitology: Drugs and Drug …, 2021)
Where two headings read alike, the source gives them in different places. Marks after values point to notes of the source that are not given here.

Legend:
[1] = tested on: GI nematodes resistant to IVM and RBZ; test: Faecal egg count reduction test; format: in vivo; settings: for EPG Counts Day 15: arithmetic mean, n = 15
Summary of the method: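 Naturally infected male Aberdeen Angus calves, 9–11 months, ≥100 EPG on day −1; 15 per group, allocated by EPG ranking. Herds were levamisole-treated beforehand, then grazed ≥2 months on-farm. Dosing was oral 2.5 mg/kg or SC 0.2 or 3.75 mg/kg. Rectal faeces on day −1 and day 15 were read by modified McMaster (10 EPG). FECR (%) = 100(1 − T2/T1), using arithmetic group mean EPG; 95% CI by the Coles method.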

Cooperia spp. = test: FECR by genus from coprocultures, naturally parasitized calves; format: in vivo
Summary of the method: (§1)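 Male Aberdeen Angus calves, 9–11 months, naturally infected, ≥100 EPG on day −1, were ranked by EPG and randomised to groups of 15 per farm. Dosing was oral 2.5 mg/kg or SC 0.2 or 3.75 mg/kg. Rectal faeces on day −1 and day 15 were read by modified McMaster (10 EPG sensitivity). Coprocultures used 10 g faeces; ~100 Baermann L3 were identified per sample. Genus efficacy used group mean EPG […] that genus's L3 proportion.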

Haemonchus spp. = test: as above; format: in vivo
Summary of the method: as §1

Ostertagia spp. = test: FECR by genus from coprocultures, naturally parasitized calves; format: in vivo
Oesophagostomum spp. = test: FECR by genus from coprocultures, naturally parasitized calves; format: in vivo
Summary of the method: as §1

[2] = Plasma pharmacokinetics after oral administration of MNP to parasitized calves; format: in vivo
Summary of the method: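 Eight calves on Farm 1 received a single oral 2.5 mg/kg dose. Jugular heparinised blood was drawn pre-dose, at 2–10 h and days 1–9; plasma was stored at −20 °C. Acetonitrile extraction, N2 evaporation, then C18 HPLC-UV at 230 nm (acetonitrile:methanol:water 60:8:32, 0.8 mL/min) quantified parent and sulphone metabolite. Calibration 4–400 ng/mL; LOQ 4 ng/mL. Non-compartmental analysis: observed Cmax, trapezoidal AUC extrapolated to infinity, moment-based MRT; mean ± SD.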

[3] = Adverse events in treated cattle; format: in vivo; settings: cattle treated with MNP oral 2.5 mg/kg
[4] = sheep, ref Lifschitz et al., 2014; cited from earlier work
Oesophagostomum = settings: sheep, cited from earlier work; for reduction of Oesophagostomum: 2009
[5] = liver metabolism, sheep compared to cattle, ref Ballent et al., 2016; cited from earlier work

Structure (SMILES) | EPG Counts Day 15 ([1]; Farm 1, 15 days post-treatment) | EPG Counts Day 15 ([1]; Farm 2, 15 days post-treatment) | EPG Counts Day 15 ([1]; Farm 3, 15 days post-treatment) | FECR Day 15 (Cooperia spp.; Farm 1) [%] | FECR Day 15 (Cooperia spp.; Farm 2) [%] | FECR Day 15 (Cooperia spp.; Farm 3) [%] | FECR Day 15 (Haemonchus spp.; Farm 1) [%] | FECR Day 15 (Haemonchus spp.; Farm 2) [%] | FECR Day 15 (Haemonchus spp.; Farm 3) [%] | FECR Day 15 (Ostertagia spp.; Farm 1) [%] | FECR Day 15 (Ostertagia spp.; Farm 2) [%] | FECR Day 15 (Ostertagia spp.; Farm 3) [%] | FECR Day 15 (Oesophagostomum spp.; Farm 1) [%] | FECR Day 15 (Oesophagostomum spp.; Farm 2) [%] | FECR Day 15 (Oesophagostomum spp.; Farm 3) [%] | also measured
CC[C@H](C)[C@H]1O[C@]2(CC[C@@H]1C)C[C@@H]1C[C@@H](C/C=C(\C)[C@@H](O[C@H]3C[C@H](OC)[C@@H](O[C@H]4C[C@H](OC)[C@@H](O)[C@H](C)O4)[C@H](C)O3)[C@@H](C)/C=C/C=C3\CO[C@@H]4[C@H](O)C(C)=C[C@@H](C(=O)O1)[C@]34O)O2 [IVM, ivermectin] | 269^b (0–1060) EPG | 111^b (0–320) EPG | 362^b (20–1520) EPG | 80 | 56 | 43 | 19 | 100 | 0 | 100 | 100 | 100 | 100 | 100 | 100 | 
C[C@](C#N)(COc1cc(C#N)ccc1C(F)(F)F)NC(=O)c1ccc(SC(F)(F)F)cc1 [MNP, monepantel] | 5.6a (0–20) EPG | 8a (0–20) EPG | 7a (0–20) EPG | 100 | 100 | 100 | 100 | 100 | 100 | 100 | 100 | 99 | 74 | 22 | 64 | time post-administration up to which analyte was measured/recovered in plasma ([2]; MNP oral 2.5 mg/kg, calves, LOQ 4 ng/mL): up to 120 h; AUC ([2]; bovine, plasma, po, 2.5 mg/kg): 1710 ± 651 ng·h/mL; AUC(0-inf) ([2]; bovine, plasma, po, 2.5 mg/kg): 2170 ± 783 ng·h/mL; Cmax ([2]; bovine, plasma, po, 2.5 mg/kg): 21.5 ± 4.62 ng/mL; MRT ([2]; bovine, plasma, po, 2.5 mg/kg): 112 ± 40.8 h; Tmax ([2]; bovine, plasma, po, 2.5 mg/kg): 8 ± 1.51 h; half-life ([2]; bovine, plasma, po, 2.5 mg/kg): 3.38 ± 1.29 days; overall efficacy (FECR) across farms ([1]; Farms 1, 2 and 3 together, day 15): 96–99%; efficacy (FECR) across farms (Cooperia spp.; Farms 1-3 together): 100%; efficacy (FECR) across farms (Haemonchus spp.; Farms 1-3 together): 100%; efficacy (FECR) across farms (Ostertagia spp.; Farms 1-3 together): 100%; adverse events [3]: no adverse events were observed; concentration of MNP in the large intestine mucosa [4]: 225 ng/g; concentration of MNP in the small intestine mucosa, duodenum [4]: 762 ng/g; concentration of MNP in the small intestine mucosa, ileum [4]: 562 ng/g; reduction of Oesophagostomum (Oesophagostomum; ref Bustamante et al.): 61.9%; efficacy against Oesophagostomum (Oesophagostomum; ref Hosking et al. (2009)): below 90%; reduction of Oesophagostomum (Oesophagostomum; ref Sager et al.): 88%; rate of MNP conversion into MNPSO2 [5]: five-fold higher in sheep compared to cattle
CCC[S+]([O-])c1ccc2[nH]c(NC(=O)OC)nc2c1 (centres unmarked) [RBZ, ricobendazole] | 31^a (0–120) EPG | 3^a (0–20) EPG | 115^b (0–320) EPG | 86 | 99 | 54 | 99 | 95 | 98 |  | 100 | 0 | 100 | 100 | 100 | 95% lower confidence interval of FECR ([1]; Farm 1, day 15): less than 90%; efficacy (FECR) on Farms 1 and 3 (Ostertagia spp.; Farms 1 and 3, stated jointly with Cooperia spp.): below 90%
